Here are results for twelve molecules from ChEMBL document CHEMBL5252514, “Conopeptide-Derived κ-Opioid Agonists (Conorphins): Potent, Selective, and Metabolic Stable Dynorphin A Mimetics with Antinociceptive Properties” (J Med Chem, 2016).

The target in data set [1] is Kappa-type opioid receptor (Homo sapiens, UniProt P41145). Description: Displacement of [3H]U69593 from human kappa opioid receptor expressed in CHO-K1 cells incubated for 1 hr by 1450 microbeta scintillation counter analysis. Format: cell-based. An outline of the steps: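 Membranes from transiently KOR-transfected CHO-K1 cells (~2 µg/well) used in SPA with 3H-U69,593 (1 nM). Competitor ranged 1 pM–10 µM in 50 mM Tris-HCl pH 7.4, 5 mM MgCl2, 0.1% BSA. Incubated 1 h at room temperature with shaking. Nonspecific binding defined with 10 µM dynorphin A. Sigmoidal dose-response fit; at least three independent experiments in triplicate.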
Chain of Kappa-type opioid receptor (P41145 whole entry): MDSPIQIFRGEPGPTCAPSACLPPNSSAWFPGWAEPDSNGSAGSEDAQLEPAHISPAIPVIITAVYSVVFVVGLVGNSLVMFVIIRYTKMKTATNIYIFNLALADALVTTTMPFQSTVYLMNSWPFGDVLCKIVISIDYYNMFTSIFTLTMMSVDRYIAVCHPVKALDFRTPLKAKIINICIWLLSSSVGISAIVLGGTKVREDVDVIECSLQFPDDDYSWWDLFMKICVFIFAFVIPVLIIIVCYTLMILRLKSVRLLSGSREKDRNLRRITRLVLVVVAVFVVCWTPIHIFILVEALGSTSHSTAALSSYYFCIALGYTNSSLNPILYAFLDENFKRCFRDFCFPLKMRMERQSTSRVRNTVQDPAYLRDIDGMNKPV
(Loss of bound radioactivity is the signal in a displacement assay; it reports binding, not function.)

The nature of data set [2]: Metabolic stability in Wistar rat plasma assessed as half life by HPLC analysis. It is filed as ADME, cell-free. A digest of the protocol: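 Peptide at 1 mg/mL in sterile PBS pH 7.4 was mixed 1:1 with thawed, centrifuged Wistar rat plasma supernatant and incubated at 37°C in triplicate. Samples at 0, 1, 2, 3, 4, 6 and 24 h were quenched with acetonitrile and then 2% TFA/water, and analysed by HPLC with inline electrospray MS.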

Where a SMILES comes first, the peptide text is derived from it.

For the molecule `N=C(N)NCCC[C@@H](NC(=O)[C@H]1NCCc2ccccc21)C(=O)N[C@H](CCCNC(=N)N)C(=O)N[C@@H](CCC(N)=O)C(=O)N[C@@H](CC1CCCCC1)C(=O)N[C@H]1CSSC[C@@H](C(N)=O)NC1=O`, affinity in data set [1] was put at a Ki of 1.18 nM. The half-life (as a rule, how long it takes for the measured level to halve) in data set [2] came to 0.75 h. The matching figures for `N=C(N)NCCC[C@H](NC(=O)[C@H](CCCNC(=N)N)NC(=O)[C@@H]1CSSC[C@H](NC(=O)[C@@H](N)CC(N)=O)C(=O)N1)C(=O)N[C@@H](CCC(N)=O)C(=O)N[C@@H](CC1CCCCC1)C(=O)N[C@H]1CSSC[C@@H](C(N)=O)NC1=O` (HELM PEPTIDE1{N.C.C.R.R.Q.[Cha].C.C.[am]}$PEPTIDE1,PEPTIDE1,2:R3-3:R3|PEPTIDE1,PEPTIDE1,8:R3-9:R3$$$V2.0): 1.3 nM and below 0.25 h. Consider `N=C(N)NCCC[C@@H](NC(=O)[C@@H](CCCNC(=N)N)NC(=O)[C@@H]1CCCN1C(=O)c1ccc(Cl)c(Cl)c1)C(=O)N[C@@H](CCC(N)=O)C(=O)N[C@@H](CS)C(=O)N[C@@H](CC1CCCCC1)C(=O)N[C@H]1CSSC[C@@H](C(N)=O)NC1=O`, for which the inhibition constant (Ki) (commonly a dissociation constant, usually derived from enzyme kinetics or from competition with a known ligand) in data set [1] amounted to 0.98 nM. Moreover, the half-life in data set [2] is 1 h. The matching figures for `N=C(N)NCCC[C@H](NC(=O)[C@@H]1CCC(=O)N1)C(=O)N[C@H](CCCNC(=N)N)C(=O)N[C@@H](CCC(N)=O)C(=O)N[C@@H](CC1CCCCC1)C(=O)N[C@H]1CSSC[C@@H](C(N)=O)NC1=O`: 16.1 nM and 20 h. For the molecule `CC[C@H](C)[C@H](NC(=O)[C@H](CCCNC(=N)N)NC(=O)[C@H](CCCNC(=N)N)NC(=O)[C@H](CC(C)C)NC(=O)[C@H](Cc1ccccc1)NC(=O)CNC(=O)CNC(=O)[C@@H](N)Cc1ccc(O)cc1)C(=O)N[C@@H](CCCNC(=N)N)C(=O)N1CCC[C@H]1C(=O)N[C@@H](CCCCN)C(=O)N[C@@H](CC(C)C)C(=O)N[C@@H](CCCCN)C(=O)N[C@@H](Cc1c[nH]c2ccccc12)C(=O)N[C@@H](CC(=O)O)C(=O)N[C@@H](CC(N)=O)C(=O)N[C@@H](CCC(N)=O)C(N)=O`, the half-life in data set [2] was determined as 2 h. Molecule `N=C(N)NCCC[C@@H](NC(=O)[C@@H](CCCNC(=N)N)NC(=O)[C@@H]1CCCN1C(=O)c1ccccc1)C(=O)N[C@@H](CCC(N)=O)C(=O)N[C@@H](CC1CCCCC1)C(N)=O` came in with a Ki in data set [1] of 22500 nM.

As for `N=C(N)NCCC[C@@H](NC(=O)[C@@H](CCCNC(=N)N)NC(=O)[C@@H]1CCCN1C(=O)c1ccccc1)C(=O)N[C@@H](CCC(N)=O)C(=O)N[C@@H](CC1CCCCC1)C(=O)N[C@H]1CSS[C@H]2C[C@@H](C(N)=O)N(C2)C1=O`, the Ki in data set [1] stood at 208 nM. `N=C(N)NCCC[C@@H](NC(=O)[C@@H](CCCNC(=N)N)NC(=O)[C@@H]1CCCN1C(=O)c1ccccc1)C(=O)N[C@@H](CCC(N)=O)C(=O)N[C@@H](CC1CCCCC1)C(=O)N[C@H]1CC(=O)NC[C@@H](C(N)=O)NC1=O` yielded a Ki in data set [1] of 233 nM. The same measure, in the same setting: next, `CC[C@H](C)[C@H](NC(=O)[C@H](CCC(N)=O)NC(=O)[C@H](C)NC(=O)[C@H](CCCNC(=N)N)NC(=O)[C@@H]1CSSC[C@H](NC(=O)[C@@H](N)CC(N)=O)C(=O)N1)C(=O)N[C@H]1CSSC[C@@H](C(N)=O)NC1=O` (HELM PEPTIDE1{N.C.C.R.A.Q.I.C.C.[am]}$PEPTIDE1,PEPTIDE1,2:R3-3:R3|PEPTIDE1,PEPTIDE1,8:R3-9:R3$$$V2.0): 406 nM. In turn, `N=C(N)NCCC[C@@H](NC(=O)[C@@H]1CCC(=O)N1)C(=O)N[C@H](CCCNC(=N)N)C(=O)N[C@@H](CCC(N)=O)C(=O)N[C@@H](CC1CCCCC1)C(=O)N[C@H]1CCSSCC[C@@H](C(N)=O)NC1=O` came in with an inhibition constant (Ki) in data set [1] of 241 nM. In data set [1], `N=C(N)NCCC[C@@H](NC(=O)c1cccc(Br)c1)C(=O)N[C@H](CCCNC(=N)N)C(=O)N[C@@H](CCC(N)=O)C(=O)N[C@@H](CC1CCCCC1)C(=O)N[C@H]1CSSC[C@@H](C(N)=O)NC1=O` showed a Ki of 5.3 nM. Still for that read-out and setting: then `N=C(N)NCCC[C@@H](NC(=O)[C@@H](CCCNC(=N)N)NC(=O)[C@@H]1CCCN1C(=O)c1ccccc1)C(=O)N[C@@H](CCC(N)=O)C(=O)N[C@@H](CC1CCCCC1)C(=O)N[C@H]1CSSCCN(CC(N)=O)C1=O`, with 465 nM.
